Values after ≈ are worked out from the molar mass of the structure shown.
Tests used:
Assay type in all cases: functional
[1] = tested on: Mycobacterium tuberculosis; test: Antimycobacterial activity against rifampicin-resistant Mycobacterium tuberculosis isolate P98 after 7 days by microplate alamar blue assay; conditions: isolate P98, 168 h
How it was run: (§1)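 Each well held a 1/100 culture dilution plus 10-point two-fold DMSO dilutions (top 100 µg/mL, final DMSO 2%). INH and RIF were the positive controls. After 7 days at 37 °C, Tween 80 and alamarBlue were added for 16–24 h. MIC was the lowest concentration preventing the blue-to-pink change.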

[2] = tested on: Mycobacterium tuberculosis; test: Antimycobacterial activity against rifampicin/isoniazid/pyrazinamide-resistant Mycobacterium tuberculosis isolate P71 after 7 days by microplate alamar blue assay; conditions: isolate P71, 168 h; how it was run: as §1
[3] = tested on: Mycobacterium tuberculosis; test: Antimycobacterial activity against rifampicin-resistant Mycobacterium tuberculosis isolate R7 after 7 days by microplate alamar blue assay; conditions: isolate R7, 168 h; how it was run: as §1
[4] = tested on: Mycobacterium tuberculosis; test: Antimycobacterial activity against rifampicin-resistant Mycobacterium tuberculosis isolate P91 after 7 days by microplate alamar blue assay; conditions: isolate P91, 168 h; how it was run: as §1
[5] = tested on: Mycobacterium tuberculosis; test: Antimycobacterial activity against rifampicin-resistant Mycobacterium tuberculosis isolate P103 after 7 days by microplate alamar blue assay; conditions: isolate P103, 168 h; how it was run: as §1
[6] = tested on: Mycobacterium tuberculosis; test: Antimycobacterial activity against rifampicin-resistant Mycobacterium tuberculosis isolate P90 after 7 days by microplate alamar blue assay; conditions: isolate P90, 168 h; how it was run: as §1

Structure (SMILES)	MIC [1] [mg/L]	MIC [2] [mg/L]	MIC [3] [mg/L]	MIC [4] [mg/L]	MIC [5] [mg/L]	MIC [6] [mg/L]
O=C(Nc1cc(O)cc(Cc2ccccc2)c1)C1CCCCC1	> 100	> 100	3.12 (≈ 10.1 µM)	0.39 (≈ 1.26 µM)	0.39 (≈ 1.26 µM)	> 100
O=C(Nc1cc(O)cc(Cc2ccccc2)c1)c1ccccc1	> 100	> 100	0.78 (≈ 2.57 µM)	0.39 (≈ 1.29 µM)	0.39 (≈ 1.29 µM)	> 100

— ChEMBL document CHEMBL4257537, “Design, synthesis, and biological evaluation of m-amidophenol derivatives as a new class of antitubercular agents” (Medchemcomm, 2018)
